From ChEMBL document CHEMBL4689842, “EUbOPEN Chemogenomics Library wave 1” (2021)
Where “and” joins values, the source holds several entries; their conditions need not be identical. Identical values can stand only once.

Tested on: HEK-293T
Assay: Multiplex assay against HEK293T;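 on Population Tubulin-Different-Phenotype (%): share of the cells with healthy nuclei that show this phenotype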
Assay type: toxicity, cell-based
Conditions: human
In short: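 Compound was added to live cells that had been stained at seeding with Hoechst33342, BioTracker Green Microtubule Cytoskeleton Dye, MitoTracker Red and Annexin V Alexa Fluor 680, and imaging followed on a CQ1 microscope at 37°C and 5% CO2. CellPathfinder machine-learning gating divided cells into Hoechst high-intensity objects or normal cells, normal cells into healthy, pyknosed or fragmented nuclei, and pyknosed cells into mitotic or apoptotic. Tubulin, mitochondrial-mass and membrane-permeability phenotypes are per cents of healthy-nucleus cells.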

[1] = 12 h, 1 µM, compound concentration 1 uM, replicate 1
[2] = 12 h, 1 µM, compound concentration 1 uM, replicate 2
[3] = 12 h, 10 µM, compound concentration 10 uM, replicate 1
[4] = 12 h, 10 µM, compound concentration 10 uM, replicate 2
[5] = 24 h, 1 µM, compound concentration 1 uM, replicate 1
[6] = 24 h, 1 µM, compound concentration 1 uM, replicate 2
[7] = 24 h, 10 µM, compound concentration 10 uM, replicate 1
[8] = 24 h, 10 µM, compound concentration 10 uM, replicate 2
[9] = 48 h, 10 µM, compound concentration 10 uM, replicate 1
[10] = 48 h, 10 µM, compound concentration 10 uM, replicate 2

O=c1[nH]c2ccccc2n1C1CCN(Cc2ccc(-c3[nH]c4cc5ncnc5cc4nc3-c3ccccc3)cc2)CC1
Population Apoptotic (%) [1]: 16%
Population Fragmented Nuclei (%) [1]: 13%
Population Healthy Nuclei (%) [1]: 69%
Population Hoechst High Intensity Objects (%) [1]: 7%
Population Membrane Permeable-Phenotype (%) [1]: 7%
Population Mitochondria Different-Phenotype (%) [1]: 3%
Population Mitotic Cells (%) [1]: 83%
Population Normal (%) [1]: 92%
Population Pyknosed Nuclei (%) [1]: 16%
Population Tubulin-Different-Phenotype (%) [1]: 6%
Total Cell Count [1]: 646
Population Apoptotic (%) [2]: 10%
Population Fragmented Nuclei (%) [2]: 5%
Population Healthy Nuclei (%) [2]: 89%
Population Hoechst High Intensity Objects (%) [2]: 2%
Population Membrane Permeable-Phenotype (%) [2]: 5%
Population Mitochondria Different-Phenotype (%) [2]: 23%
Population Mitotic Cells (%) [2]: 90%
Population Normal (%) [2]: 97%
Population Pyknosed Nuclei (%) [2]: 5%
Population Tubulin-Different-Phenotype (%) [2]: 43%
Total Cell Count [2]: 1621
Population Apoptotic (%) [3]: 38%
Population Fragmented Nuclei (%) [3]: 10%
Population Healthy Nuclei (%) [3]: 50%
Population Hoechst High Intensity Objects (%) [3]: 20%
Population Membrane Permeable-Phenotype (%) [3]: 22%
Population Mitochondria Different-Phenotype (%) [3]: 40%
Population Mitotic Cells (%) [3]: 61%
Population Normal (%) [3]: 79%
Population Pyknosed Nuclei (%) [3]: 39%
Population Tubulin-Different-Phenotype (%) [3]: 91%
Total Cell Count [3]: 661
Population Apoptotic (%) [4]: 24%
Population Fragmented Nuclei (%) [4]: 2%
Population Healthy Nuclei (%) [4]: 71%
Population Hoechst High Intensity Objects (%) [4]: 13%
Population Membrane Permeable-Phenotype (%) [4]: 13%
Population Mitochondria Different-Phenotype (%) [4]: 51%
Population Mitotic Cells (%) [4]: 75%
Population Normal (%) [4]: 86%
Population Pyknosed Nuclei (%) [4]: 25%
Population Tubulin-Different-Phenotype (%) [4]: 86%
Total Cell Count [4]: 974
Population Apoptotic (%) [5]: 11%
Population Fragmented Nuclei (%) [5]: 14%
Population Hoechst High Intensity Objects (%) [5]: 6%
Population Membrane Permeable-Phenotype (%) [5]: 17%
Population Mitochondria Different-Phenotype (%) [5]: 3%
Population Mitotic Cells (%) [5]: 88%
Population Normal (%) [5]: 93%
Population Pyknosed Nuclei (%) [5]: 5%
Population Tubulin-Different-Phenotype (%) [5]: 14%
Total Cell Count [5]: 776
Population Apoptotic (%) [6]: 7%
Population Fragmented Nuclei (%) [6]: 17%
Population Healthy Nuclei (%) [6]: 79%
Population Hoechst High Intensity Objects (%) [6]: 4%
Population Membrane Permeable-Phenotype (%) [6]: 14%
Population Mitochondria Different-Phenotype (%) [6]: 6%
Population Mitotic Cells (%) [6]: 92%
Population Normal (%) [6]: 95%
Population Pyknosed Nuclei (%) [6]: 3%
Population Tubulin-Different-Phenotype (%) [6]: 52%
Total Cell Count [6]: 2517
Population Apoptotic (%) [7]: 54%
Population Fragmented Nuclei (%) [7]: 12%
Population Healthy Nuclei (%) [7]: 56%
Population Hoechst High Intensity Objects (%) [7]: 31%
Population Membrane Permeable-Phenotype (%) [7]: 9%
Population Mitochondria Different-Phenotype (%) [7]: 70%
Population Mitotic Cells (%) [7]: 45%
Population Normal (%) [7]: 68%
Population Pyknosed Nuclei (%) [7]: 31%
Population Tubulin-Different-Phenotype (%) [7]: 83%
Total Cell Count [7]: 612
Population Apoptotic (%) [8]: 28%
Population Fragmented Nuclei (%) [8]: 2%
Population Healthy Nuclei (%) [8]: 71%
Population Hoechst High Intensity Objects (%) [8]: 23%
Population Membrane Permeable-Phenotype (%) [8]: 6%
Population Mitochondria Different-Phenotype (%) [8]: 67%
Population Mitotic Cells (%) [8]: 71%
Population Normal (%) [8]: 76%
Population Pyknosed Nuclei (%) [8]: 26%
Population Tubulin-Different-Phenotype (%) [8]: 72%
Total Cell Count [8]: 883

C#Cc1cccc(Nc2ncnc3cc(OCCOC)c(OCCOC)cc23)c1 [ERLOTINIB]
Population Apoptotic (%) [3]: 61% and 22% and 23%
Population Fragmented Nuclei (%) [3]: 11% and 22% and 20%
Population Healthy Nuclei (%) [3]: 23% and 55% and 63%
Population Hoechst High Intensity Objects (%) [3]: 14% and 12%
Population Membrane Permeable-Phenotype (%) [3]: 8% and 18% and 7%
Population Mitotic Cells (%) [3]: 38% and 77% and 76%
Population Normal (%) [3]: 85% and 87%
Total Cell Count [3]: 229 and 602 and 657
Population Fragmented Nuclei (%) [4]: 12% and 6% and 7%
Population Hoechst High Intensity Objects (%) [4]: 5% and 2%
Population Mitotic Cells (%) [4]: 49% and 88% and 94%
Population Normal (%) [4]: 94% and 97%
Population Fragmented Nuclei (%) [7]: 10% and 13% and 15%
Population Healthy Nuclei (%) [7]: 31% and 68% and 74%
Population Hoechst High Intensity Objects (%) [7]: 16% and 12% and 8%
Population Mitotic Cells (%) [7]: 29% and 68% and 78%
Population Normal (%) [7]: 83% and 87% and 91%
Total Cell Count [7]: 250 and 573 and 727
Population Healthy Nuclei (%) [8]: 38% and 82% and 70%
Population Hoechst High Intensity Objects (%) [8]: 2% and 3%
Population Normal (%) [8]: 97% and 96%
Population Apoptotic (%) [9]: 64%
Population Fragmented Nuclei (%) [9]: 20%
Population Healthy Nuclei (%) [9]: 22%
Population Hoechst High Intensity Objects (%) [9]: 20%
Population Membrane Permeable-Phenotype (%) [9]: 2%
Population Mitochondria Different-Phenotype (%) [9]: 88%
Population Mitotic Cells (%) [9]: 35%
Population Normal (%) [9]: 79%
Population Pyknosed Nuclei (%) [9]: 57%
Population Tubulin-Different-Phenotype (%) [9]: 91%
Total Cell Count [9]: 254
Population Apoptotic (%) [10]: 45%
Population Fragmented Nuclei (%) [10]: 4%
Population Healthy Nuclei (%) [10]: 56%
Population Hoechst High Intensity Objects (%) [10]: 5%
Population Membrane Permeable-Phenotype (%) [10]: 5%
Population Mitochondria Different-Phenotype (%) [10]: 81%
Population Mitotic Cells (%) [10]: 54%
Population Normal (%) [10]: 94%
Population Pyknosed Nuclei (%) [10]: 38%
Population Tubulin-Different-Phenotype (%) [10]: 97%
Total Cell Count [10]: 197

Cc1nc(N2CC[C@H](O)C2)ncc1-c1cc(C(F)(F)F)cc2[nH]ncc12
Population Apoptotic (%) [1]: 20%
Population Fragmented Nuclei (%) [1]: 9%
Population Healthy Nuclei (%) [1]: 70%
Population Hoechst High Intensity Objects (%) [1]: 7%
Population Membrane Permeable-Phenotype (%) [1]: 3%
Population Mitochondria Different-Phenotype (%) [1]: 7%
Population Mitotic Cells (%) [1]: 79%
Population Normal (%) [1]: 92%
Population Pyknosed Nuclei (%) [1]: 20%
Population Tubulin-Different-Phenotype (%) [1]: 5%
Total Cell Count [1]: 628
Population Apoptotic (%) [2]: 8%
Population Fragmented Nuclei (%) [2]: 7%
Population Healthy Nuclei (%) [2]: 87%
Population Hoechst High Intensity Objects (%) [2]: 2%
Population Membrane Permeable-Phenotype (%) [2]: 1%
Population Mitochondria Different-Phenotype (%) [2]: 10%
Population Mitotic Cells (%) [2]: 91%
Population Normal (%) [2]: 97%
Population Pyknosed Nuclei (%) [2]: 4%
Population Tubulin-Different-Phenotype (%) [2]: 9%
Total Cell Count [2]: 1293
Population Apoptotic (%) [3]: 24%
Population Fragmented Nuclei (%) [3]: 11%
Population Healthy Nuclei (%) [3]: 70%
Population Hoechst High Intensity Objects (%) [3]: 9%
Population Membrane Permeable-Phenotype (%) [3]: 4%
Population Mitochondria Different-Phenotype (%) [3]: 4%
Population Mitotic Cells (%) [3]: 75%
Population Normal (%) [3]: 90%
Population Pyknosed Nuclei (%) [3]: 18%
Population Tubulin-Different-Phenotype (%) [3]: 3%
Total Cell Count [3]: 699
Population Apoptotic (%) [4]: 5%
Population Fragmented Nuclei (%) [4]: 7%
Population Healthy Nuclei (%) [4]: 88%
Population Hoechst High Intensity Objects (%) [4]: 1%
Population Membrane Permeable-Phenotype (%) [4]: 1%
Population Mitochondria Different-Phenotype (%) [4]: 8%
Population Mitotic Cells (%) [4]: 94%
Population Normal (%) [4]: 98%
Population Pyknosed Nuclei (%) [4]: 4%
Population Tubulin-Different-Phenotype (%) [4]: 4%
Total Cell Count [4]: 1684
Population Apoptotic (%) [5]: 22%
Population Fragmented Nuclei (%) [5]: 7%
Population Healthy Nuclei (%) [5]: 79%
Population Hoechst High Intensity Objects (%) [5]: 5%
Population Membrane Permeable-Phenotype (%) [5]: 5%
Population Mitochondria Different-Phenotype (%) [5]: 4%
Population Mitotic Cells (%) [5]: 77%
Population Normal (%) [5]: 94%
Population Pyknosed Nuclei (%) [5]: 12%
Population Tubulin-Different-Phenotype (%) [5]: 11%
Total Cell Count [5]: 702
Population Apoptotic (%) [6]: 3%
Population Fragmented Nuclei (%) [6]: 17%
Population Hoechst High Intensity Objects (%) [6]: 2%
Population Membrane Permeable-Phenotype (%) [6]: 4%
Population Mitochondria Different-Phenotype (%) [6]: 3%
Population Mitotic Cells (%) [6]: 96%
Population Normal (%) [6]: 97%
Population Pyknosed Nuclei (%) [6]: 2%
Population Tubulin-Different-Phenotype (%) [6]: 14%
Total Cell Count [6]: 1975
Population Apoptotic (%) [7]: 28%
Population Fragmented Nuclei (%) [7]: 10%
Population Healthy Nuclei (%) [7]: 80%
Population Hoechst High Intensity Objects (%) [7]: 5%
Population Membrane Permeable-Phenotype (%) [7]: 12%
Population Mitochondria Different-Phenotype (%) [7]: 1%
Population Mitotic Cells (%) [7]: 71%
Population Normal (%) [7]: 94%
Population Pyknosed Nuclei (%) [7]: 9%
Population Tubulin-Different-Phenotype (%) [7]: 6%
Total Cell Count [7]: 840
Population Apoptotic (%) [8]: 6%
Population Fragmented Nuclei (%) [8]: 21%
Population Healthy Nuclei (%) [8]: 75%
Population Hoechst High Intensity Objects (%) [8]: 2%
Population Membrane Permeable-Phenotype (%) [8]: 5%
Population Mitotic Cells (%) [8]: 93%
Population Normal (%) [8]: 97%
Population Pyknosed Nuclei (%) [8]: 2%
Population Tubulin-Different-Phenotype (%) [8]: 5%
Total Cell Count [8]: 2845
